Data set [1] addresses T1, Glycogen phosphorylase, liver form (Rattus norvegicus) (UniProt P09811).
T1 sequence (whole entry): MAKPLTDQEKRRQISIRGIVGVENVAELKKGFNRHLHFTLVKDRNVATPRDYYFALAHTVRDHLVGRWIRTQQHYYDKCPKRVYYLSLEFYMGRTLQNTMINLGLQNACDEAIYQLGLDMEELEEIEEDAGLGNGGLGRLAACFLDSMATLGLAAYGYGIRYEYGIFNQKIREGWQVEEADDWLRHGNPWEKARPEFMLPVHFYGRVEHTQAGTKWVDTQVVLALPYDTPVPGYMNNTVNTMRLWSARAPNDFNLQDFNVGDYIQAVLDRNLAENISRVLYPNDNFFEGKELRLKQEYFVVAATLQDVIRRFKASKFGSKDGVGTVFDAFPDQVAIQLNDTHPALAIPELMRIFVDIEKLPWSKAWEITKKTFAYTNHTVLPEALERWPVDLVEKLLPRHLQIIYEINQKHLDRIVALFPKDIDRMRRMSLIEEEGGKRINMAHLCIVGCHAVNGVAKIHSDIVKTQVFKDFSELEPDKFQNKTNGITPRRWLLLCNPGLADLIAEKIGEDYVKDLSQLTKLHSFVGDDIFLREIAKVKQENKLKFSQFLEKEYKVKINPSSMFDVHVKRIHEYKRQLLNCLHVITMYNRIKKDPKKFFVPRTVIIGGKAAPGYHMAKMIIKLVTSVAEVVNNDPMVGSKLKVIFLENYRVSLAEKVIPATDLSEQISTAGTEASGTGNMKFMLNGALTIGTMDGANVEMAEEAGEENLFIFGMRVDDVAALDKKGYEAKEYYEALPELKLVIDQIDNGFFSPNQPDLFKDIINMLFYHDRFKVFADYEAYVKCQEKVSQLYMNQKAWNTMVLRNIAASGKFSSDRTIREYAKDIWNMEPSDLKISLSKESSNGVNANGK
Description: Inhibition of glycogen phosphorylase a in Wistar rat hepatocytes assessed as effect on conversion of GPa to GPb forms by measuring GPa level at 9 mM after 30 mins relative to 5 mM glucose. Particulars: Hepatocyte. In kind it is cell-based. Details: scale not given: the % may be the effect or the level left. In outline:
(§1)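 Hepatocytes from male Wistar rats (200-300 g), isolated by collagenase perfusion, seeded at 6 x 10⁴ cells/cm² in MEM with 5% calf serum. After attachment they were cultured 24 h in serum-free MEM with 5 mM glucose, 10 nM dexamethasone and 1 nM insulin. Agents were added 1 h after the medium change and incubated 30 min. Cells were snap frozen, and GPa activity was read by coupling to glucose 6-phosphate dehydrogenase. Values are % of the 5 mM glucose control (with or without 9 mM 5-thioglucose); means ± SEM, n=5 preparations; paired t-test.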

Data set [2] deals with T2, Glycogen phosphorylase, liver form (Homo sapiens, UniProt P06737).
T2 sequence (P06737 whole entry): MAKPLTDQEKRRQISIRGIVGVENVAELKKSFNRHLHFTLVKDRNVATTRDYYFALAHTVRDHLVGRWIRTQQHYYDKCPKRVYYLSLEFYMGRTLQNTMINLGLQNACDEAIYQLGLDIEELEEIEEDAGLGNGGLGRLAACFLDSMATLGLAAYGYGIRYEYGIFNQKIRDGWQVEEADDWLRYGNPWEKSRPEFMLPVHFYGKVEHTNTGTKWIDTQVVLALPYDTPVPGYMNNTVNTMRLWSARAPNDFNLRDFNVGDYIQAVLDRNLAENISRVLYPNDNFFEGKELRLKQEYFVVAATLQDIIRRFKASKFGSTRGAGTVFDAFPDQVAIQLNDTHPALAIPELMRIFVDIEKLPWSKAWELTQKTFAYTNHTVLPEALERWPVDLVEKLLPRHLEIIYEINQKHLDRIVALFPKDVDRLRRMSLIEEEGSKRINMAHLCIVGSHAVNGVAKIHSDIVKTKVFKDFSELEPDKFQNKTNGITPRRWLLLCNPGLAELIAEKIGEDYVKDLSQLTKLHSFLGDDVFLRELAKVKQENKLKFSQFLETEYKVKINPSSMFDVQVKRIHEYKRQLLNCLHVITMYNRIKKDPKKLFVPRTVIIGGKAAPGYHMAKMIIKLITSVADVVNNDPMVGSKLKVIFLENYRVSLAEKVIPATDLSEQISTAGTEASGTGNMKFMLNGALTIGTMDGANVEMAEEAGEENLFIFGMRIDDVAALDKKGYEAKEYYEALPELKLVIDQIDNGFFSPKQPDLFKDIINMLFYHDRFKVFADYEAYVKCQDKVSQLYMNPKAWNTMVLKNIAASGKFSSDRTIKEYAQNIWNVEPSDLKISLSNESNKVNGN
Nature of the data set: Inhibition of glycogen phosphorylase a (unknown origin).

Data set [3] addresses T3, Glycogen phosphorylase, muscle form (Oryctolagus cuniculus, UniProt P00489).
T3 sequence (P00489 whole entry): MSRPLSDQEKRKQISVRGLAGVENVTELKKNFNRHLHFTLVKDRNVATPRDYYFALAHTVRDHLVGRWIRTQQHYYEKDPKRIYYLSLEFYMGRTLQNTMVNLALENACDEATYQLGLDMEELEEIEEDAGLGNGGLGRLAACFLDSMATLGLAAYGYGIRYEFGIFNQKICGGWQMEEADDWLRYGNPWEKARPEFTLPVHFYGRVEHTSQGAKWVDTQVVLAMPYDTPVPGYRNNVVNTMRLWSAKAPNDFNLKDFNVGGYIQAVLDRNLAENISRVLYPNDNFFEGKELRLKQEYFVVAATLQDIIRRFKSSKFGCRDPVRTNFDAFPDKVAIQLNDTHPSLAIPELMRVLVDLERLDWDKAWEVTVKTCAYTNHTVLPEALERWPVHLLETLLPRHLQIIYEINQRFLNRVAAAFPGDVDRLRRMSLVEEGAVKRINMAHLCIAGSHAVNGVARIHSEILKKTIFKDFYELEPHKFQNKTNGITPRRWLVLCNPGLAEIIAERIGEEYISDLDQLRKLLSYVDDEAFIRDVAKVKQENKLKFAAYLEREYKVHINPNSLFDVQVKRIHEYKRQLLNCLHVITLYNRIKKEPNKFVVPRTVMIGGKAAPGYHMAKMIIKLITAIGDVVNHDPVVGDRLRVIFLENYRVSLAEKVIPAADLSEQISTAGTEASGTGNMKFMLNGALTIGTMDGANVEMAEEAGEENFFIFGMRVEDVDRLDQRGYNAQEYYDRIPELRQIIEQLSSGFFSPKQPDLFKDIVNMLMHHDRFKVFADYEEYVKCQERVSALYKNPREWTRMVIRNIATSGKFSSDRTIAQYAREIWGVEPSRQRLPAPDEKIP
Description: Inhibition of rabbit skeletal muscle glycogen phosphorylase b assessed as inorganic phosphate release. Particulars: read-out: Ki.

The target in data set [4] is T1, Glycogen phosphorylase, liver form (Rattus norvegicus). Description: Inhibition of glycogen phosphorylase a in Wistar rat hepatocytes assessed as effect on conversion of GPa to GPb forms by measuring GPa level at 2 uM after 30 mins relative to 5 mM glucose. It is filed as cell-based. Details: scale not given: the % may be the effect or the level left. Particulars: Hepatocyte. The method in brief: as §1

Data set [5] shares this target. Description: Inhibition of glycogen phosphorylase a in Wistar rat hepatocytes assessed as effect on conversion of GPa to GPb forms by measuring GPa level at 20 uM after 30 mins relative to 5 mM glucose. In kind it is cell-based. Details: scale not given: the % may be the effect or the level left. Particulars: Hepatocyte. In outline:
as §1

The nature of data set [6]: Octanol water partition coefficient, logP of the compound. It is filed as physicochemical.
Data set [7] in a line: Permeability in human Caco2 cells. It is filed as ADME, cell-based. Particulars: Caco-2, read-out: permeability. On the technique in general: Passage across Caco-2 layers is used to estimate intestinal permeability.
The target in data set [8] is T1, Glycogen phosphorylase, liver form (Rattus norvegicus). Description: Inhibition of glycogen phosphorylase a in Wistar rat hepatocytes assessed as effect on conversion of GPa to GPb forms by measuring GPa level at 25 mM after 30 mins relative to 5 mM glucose. Details: scale not given: the % may be the effect or the level left. It is filed as cell-based. Particulars: Hepatocyte. In outline:
as §1

Data set [9] shares this target. Nature of the data set: Inhibition of glycogen phosphorylase a in Wistar rat hepatocytes assessed as effect on conversion of GPa to GPb forms by measuring GPa level at 25 mM after 30 mins in presence of 9 mM 5-thioglucose relative to 5 mM glucose. In kind it is cell-based. Details: scale not given: the % may be the effect or the level left. Particulars: Hepatocyte. In outline: as §1

In data set [10] the target is T4, Glycogen phosphorylase, muscle form (Homo sapiens, UniProt P11217).
T4 sequence (P11217 whole entry): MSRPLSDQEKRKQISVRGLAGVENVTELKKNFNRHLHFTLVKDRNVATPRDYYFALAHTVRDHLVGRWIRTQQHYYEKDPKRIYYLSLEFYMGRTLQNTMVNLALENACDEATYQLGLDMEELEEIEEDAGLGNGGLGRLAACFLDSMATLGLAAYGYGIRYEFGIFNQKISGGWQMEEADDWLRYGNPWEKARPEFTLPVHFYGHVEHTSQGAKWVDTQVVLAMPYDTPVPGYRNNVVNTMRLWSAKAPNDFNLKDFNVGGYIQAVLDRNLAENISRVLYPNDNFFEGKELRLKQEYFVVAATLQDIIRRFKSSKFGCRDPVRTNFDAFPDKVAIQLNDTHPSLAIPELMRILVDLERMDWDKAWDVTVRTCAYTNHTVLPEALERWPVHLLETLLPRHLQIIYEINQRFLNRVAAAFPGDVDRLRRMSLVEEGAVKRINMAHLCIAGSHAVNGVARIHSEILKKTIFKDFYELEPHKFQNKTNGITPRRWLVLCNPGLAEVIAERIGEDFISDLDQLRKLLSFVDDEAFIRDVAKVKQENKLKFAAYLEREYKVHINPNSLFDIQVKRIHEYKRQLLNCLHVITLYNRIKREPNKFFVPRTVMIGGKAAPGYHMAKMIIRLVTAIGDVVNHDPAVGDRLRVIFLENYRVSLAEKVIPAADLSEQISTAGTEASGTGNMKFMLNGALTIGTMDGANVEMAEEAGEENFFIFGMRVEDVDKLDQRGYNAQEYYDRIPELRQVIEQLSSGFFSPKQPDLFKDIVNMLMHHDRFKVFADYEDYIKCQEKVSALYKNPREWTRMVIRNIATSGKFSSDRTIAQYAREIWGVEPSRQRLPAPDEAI
Nature of the data set: Inhibition of glycogen phosphorylase b (unknown origin). In outline:
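Rabbit muscle GPb (5 μg/ml) was assayed at 30 °C in the glycogen-synthesis direction by measuring released inorganic phosphate. Buffer was 30 mM imidazole/HCl pH 6.8 with 60 mM KCl, 0.6 mM EDTA and 0.6 mM DTT. Glycogen 0.2% w/v and AMP 1 mM were held constant, with Glc-1-P at 2-20 mM and varied inhibitor. Enzyme and glycogen were preincubated 15 min, then Glc-1-P was added. Ki was obtained by non-linear regression of initial velocities.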

Consider `O=C[C@H](O)[C@@H](O)[C@H](O)[C@H](S)CO`, for which, in [1], the Activity was determined as 106%.

One may read the IC50 as the midpoint of a concentration-inhibition curve. Take `O=C(NCCOCCOCCNC(=O)c1cc2cc(Cl)ccc2[nH]1)c1cc2cc(Cl)ccc2[nH]1`: in data set [2], half-maximal inhibition (IC50) was put at 0.006 µM.

For orientation: Ki means the dissociation constant of the complex between target and ligand, obtained from inhibition or displacement. For orientation: logP means a log measure of how a compound divides between an organic and an aqueous phase. Take `CC(C)c1ccc(/C=C/C(=O)N[C@@H]2O[C@H](CO)[C@@H](O)[C@H](O)[C@H]2O)cc1`: in [3], the Ki worked out at 4.98 µM. The values for the Activity in data set [4] and in [5] were 105% and 106%, respectively. The logP in [6] worked out at 0.296. Also, in data set [7], the Papp came to 9.85 ×10⁻⁶ cm/s.

In [2], `OC[C@H]1O[C@H](O)[C@H](O)[C@@H](O)[C@@H]1O` had a Ki of 4900 µM.

On to `O=C(COc1ccc(-c2ccccc2)cc1)N[C@@H]1O[C@H](CO)[C@@H](O)[C@H](O)[C@H]1O`, for which the Ki in data set [3] turned out to be 8.25 µM. Further, the Activity in data set [4] turned out to be 84.5%; in data set [5], 80.3%. The log partition coefficient (logP) in data set [6] is -0.082. In addition, in data set [7], the Papp is 5.09 ×10⁻⁶ cm/s.

`O=C(CCCc1ccc2c(c1)CCCC2)N[C@@H]1O[C@H](CO)[C@@H](O)[C@H](O)[C@H]1O`: the Ki in [3] is 48.7 µM. Besides, the results for the Activity in data set [4] and in data set [5] were 93% and 100%, respectively. This compound also had a logP in data set [6] of 0.208. Further, the Papp in data set [7] worked out at 9.51 ×10⁻⁶ cm/s.

`O=c1c(O)c(-c2ccc(O)c(O)c2)oc2cc(O)cc(O)c12` [QUERCETIN]: it took 4.8 µM to reach half-maximal inhibition in data set [2] (IC50).

On to `O=C(/C=C/c1ccc(-c2ccccc2)cc1)N[C@@H]1O[C@H](CO)[C@@H](O)[C@H](O)[C@H]1O`, for which the Ki in data set [3] is 5.14 µM. Further, the Activity in data set [4] is 89.4%; in data set [5] it was 83.3%. Besides, the logP in data set [6] amounted to 0.851. Besides, the Papp in data set [7] is 8.02 ×10⁻⁶ cm/s.

Take `OC[C@H]1OC(O)[C@H](O)[C@@H](O)[C@@H]1O` (stereo partly drawn): the Activity turned out to be 64.1% in data set [8] and 78.7% in [9].

In data set [10], `OC[C@H]1O[C@H](O[C@H]2[C@H](O)[C@@H](O)[C@@H](O[C@H]3[C@H](O)[C@@H](O)[C@@H](O[C@H]4[C@H](O)[C@@H](O)[C@@H](O[C@H]5[C@H](O)[C@@H](O)[C@@H](O[C@H]6[C@H](O)[C@@H](O)[C@@H](O[C@H]7[C@H](O)[C@@H](O)C(O)O[C@@H]7CO)O[C@@H]6CO)O[C@@H]5CO)O[C@@H]4CO)O[C@@H]3CO)O[C@@H]2CO)[C@H](O)[C@@H](O)[C@@H]1O` (stereo partly drawn) displayed an inhibition constant Ki of 1000 µM.

In turn, `O=C(O)C1=C(C(=O)O)NC=CC1` showed a Ki in data set [10] of 0.0016 µM.

The values are drawn from ChEMBL document CHEMBL3352414, “Structure based inhibitor design targeting glycogen phosphorylase B. Virtual screening, synthesis, biochemical and biological assessment of novel N-acyl-β-d-glucopyranosylamines” (Bioorg Med Chem, 2014).
